We go through 13 compounds from PubChem BioAssay.

The source made the active and inactive calls.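 Rule for the calls, unless noted: active = fluorescence slope higher than the sample average by over 3 SD (cut at about -0.22 in these data, passing the limit was not always enough); inactive = the rest.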

The nature of test [1]: inhibitors of TNFa-induced NFkB p65 translocation, primary screen, imaging, HUVEC, MLSMR starter and 10KST1 sets (AID 438;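 active = inhibition above 20% together with a positive visual image hit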;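 note: compound added about 3h40 before a 20 min TNFalpha stimulation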;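 for inhibition: signal is the nuclear over cytoplasmic p65 intensity ratio per well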). The conditions noted are these: HUVEC TNFa-induced p65 nuclear translocation; cell count: measured here: nuclei count (cytotoxicity indicator), at 2.08 µM; inhibition: at 2 µM, stronger effect = higher value, 0% TNFa-plus-vehicle, 100% no-TNFa wells.
A short description of test [2]: endothelial E-selectin expression blockers – imaging, HUVEC, immunofluorescence, MLSMR starter and 10KST1 sets, primary screen (AID 487;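 active = visually confirmed hit in the image check and inhibition above 20%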;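 for inhibition: signal is fraction of cell area covered by stained E-selectin grains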;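 for nuclei count: 100% = median nuclei count of all wells on the same plate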). Conditions: HUVEC TNFalpha-induced E-selectin immunofluorescence imaging, at 2 µM; inhibition: stronger effect = higher value; nuclei count: measured here: cell number, toxicity.
Test [3] in a line: Primary imaging screen for DUSP6 inhibitors that restore phospho-Erk in transfected HeLa cells, chemical complementation (AID 609;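 active = compounds giving at least 50% inhibition in the cell-based MKP-3 phosphatase rescue imaging test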;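 for inhibition: phospho-Erk level distribution per well compared with pooled transfected vehicle control wells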). The conditions noted are these: HeLa MKP-3 transfected, phospho-Erk imaging KS statistic, at 10 µM, cells stimulated with TPA for 15 min.
Test [4] has as its target Dual specificity protein phosphatase 6 (Homo sapiens) (UniProt Q16828). The test is described as above. Conditions: HeLa MKP-3 transfected, phospho-Erk imaging KS statistic; at 10 µM; stronger effect = higher value; cells stimulated with TPA for 15 min.
Test [5] concerns the target Voltage-gated potassium channel subunit beta-2 (Rattus norvegicus) (UniProt P62483). In words: inhibitors of rat Kvbeta2 reductase activity – biochemical, NADPH fluorescence, primary screen (AID 622).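 Note: slope of raw intensity against log time taken from 70 to 1610 s.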 The conditions noted are these: recombinant KvBeta, 4-cyanobenzaldehyde reduction, at 10 µM, stronger effect = higher value.
For test [6] the target is unchanged. Nature of the test: enhancers of rat Kvbeta2 NADPH turnover – biochemical, NADPH fluorescence, primary screen (AID 623;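 active = NADPH fluorescence slope more negative than the mean of all samples by about 3 SD, 99.7% confidence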;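 note: fluorescence intensity change per second fitted from 20 to 320 s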). The conditions noted are these: Recombinant KvBeta, NADPH fluorescence decrease slope, 10 min; at 10 µM; stronger effect = lower value.
For test [7], the target named is Muscarinic acetylcholine receptor M4 (Homo sapiens) (UniProt P08173). In words: M4-linked GIRK flux change, two-sided – cell-based, HEK293 M4/GIRK, thallium flux, BTC-AM, M4 allosteric agonist project, primary screen (AID 625;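 active = fluorescence slope after compound addition differing from the mean of all tested samples at 99.7% confidence, mostly higher but some lower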;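 note: thallium influx through GIRK channels coupled to M4 in HEK293 cells with BTC-AM dye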). The conditions noted are these: at 10 µM, actives lie on both sides. Summed up:
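assay system = HEK293 cells with M4 receptor and GIRK channels | medium = pH 7.3 thallium assay buffer | doses = 10 µM final, single point | timing = cells overnight at 37 °C, BTC-AM loading 1 h, reads 2 min total | signal = BTC-AM fluorescence, 1 Hz kinetic reads | read-out = post-addition slope, 15–24 s, of baseline-normalized fluorescence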

The nature of test [8]: inhibitors of larval lipid processing in zebrafish, primary screen, whole organism, PED6 fluorescence, gall bladder and intestine (AID 686;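 active = a full or partial loss of lipid-probe fluorescence in the fish gall bladder, intestine or both, judged by eye; inactive = no fluorescence loss, or compound toxic to the fish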;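 note: larvae 5 to 7 days old with five fish per well; signal comes from phospholipase A2 cleavage of quenched PED6 carried via bile; overnight exposure to compound and PED6 before scoring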). The conditions noted are these: Zebrafish larvae PED6 lipid processing, fluorescence scoring; screened at 20 µM (by protocol). An outline of the steps: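 Also added: quenched phospholipase substrate PED6, 100 nM final, ingested by larvae; System: zebrafish larvae, 5-7 d; Quantity: 5 larvae per well; Compound: 20 µM single dose; Schedule: overnight compound and PED6 incubation; Read-out: visual per-well fluorescence inhibition score; Measured by: By-eye fluorescence microscopy; Medium: E3.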

A short description of test [9]: loss of swimming-algae plug formation – whole organism, Chlamydomonas reinhardtii, WT vs cilia-less mutant, absorbance, 96-well, primary screen (AID 463189;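 active = inhibition at or above 50% relative to wild type and mutant plate controls; inactive = inhibition below 50%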;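 note: 0% = wild type cc124 cells in DMSO and 100% = ciliumless bld1 mutant cells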). Conditions: Chlamydomonas reinhardtii gravitaxis, OD600 absorbance, 2 days; at 10 µM; stronger effect = higher value.
Where [10] appears, read: measured here: cell density z-score.
Setting [11] is: measured here: nuclear c-Myc green intensity z-score.
Where [12] appears, read: measured here: nuclear pErk red intensity z-score, stronger effect = higher value.

Muscarinic acetylcholine receptor M4 (Homo sapiens), sequence (P08173 whole entry, looked up): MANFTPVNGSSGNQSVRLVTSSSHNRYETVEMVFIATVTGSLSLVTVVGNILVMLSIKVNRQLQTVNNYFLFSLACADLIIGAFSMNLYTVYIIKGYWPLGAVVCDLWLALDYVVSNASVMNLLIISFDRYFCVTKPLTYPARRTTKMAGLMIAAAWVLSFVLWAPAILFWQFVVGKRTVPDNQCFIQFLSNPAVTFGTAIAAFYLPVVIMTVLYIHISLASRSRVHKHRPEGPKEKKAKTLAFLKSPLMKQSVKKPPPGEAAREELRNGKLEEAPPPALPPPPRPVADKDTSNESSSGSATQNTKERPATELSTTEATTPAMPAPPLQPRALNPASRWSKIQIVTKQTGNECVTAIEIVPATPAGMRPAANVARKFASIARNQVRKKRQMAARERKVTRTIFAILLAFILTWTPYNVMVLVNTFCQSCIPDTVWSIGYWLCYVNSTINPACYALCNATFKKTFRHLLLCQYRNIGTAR
Voltage-gated potassium channel subunit beta-2 (Rattus norvegicus), sequence (P62483 whole entry, looked up): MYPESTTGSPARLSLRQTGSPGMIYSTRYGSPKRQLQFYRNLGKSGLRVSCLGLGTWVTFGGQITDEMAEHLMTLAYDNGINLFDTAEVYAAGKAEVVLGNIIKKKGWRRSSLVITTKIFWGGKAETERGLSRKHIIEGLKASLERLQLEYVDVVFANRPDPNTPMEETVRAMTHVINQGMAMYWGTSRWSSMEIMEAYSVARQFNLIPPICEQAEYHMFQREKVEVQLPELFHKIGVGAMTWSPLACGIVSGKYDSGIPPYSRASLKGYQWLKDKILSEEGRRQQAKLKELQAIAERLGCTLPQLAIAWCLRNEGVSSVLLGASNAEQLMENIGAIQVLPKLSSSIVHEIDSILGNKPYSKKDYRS
Dual specificity protein phosphatase 6 (Homo sapiens), sequence (Q16828 whole entry, looked up): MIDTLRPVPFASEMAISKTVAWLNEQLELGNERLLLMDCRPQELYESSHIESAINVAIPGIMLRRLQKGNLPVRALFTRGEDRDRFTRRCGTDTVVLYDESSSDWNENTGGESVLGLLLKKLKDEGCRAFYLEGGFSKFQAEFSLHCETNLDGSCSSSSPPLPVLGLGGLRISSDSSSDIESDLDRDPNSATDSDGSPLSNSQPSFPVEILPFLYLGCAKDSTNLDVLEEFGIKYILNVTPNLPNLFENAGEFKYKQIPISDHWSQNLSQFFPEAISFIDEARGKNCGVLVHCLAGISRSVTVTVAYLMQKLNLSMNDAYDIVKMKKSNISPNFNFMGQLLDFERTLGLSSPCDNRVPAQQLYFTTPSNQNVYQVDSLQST

In the case of `N#Cc1c(NCCCO)nc(-c2ccccc2)c2c1CCCC2`, in test [1], the cell count came to 598. The inhibition (usually the change of the read-out against control, counted positive when it falls) in [1] is -4.5% (inactive); in test [2], -60.9% (inactive); in test [4] it was -0.233% (inactive); in test [9], 0.512% (inactive). The compound also gave a nuclei count in test [2] of 154%. Also, the z-score in [3] (setting [10]) was -0.266; in [3] (setting [11]), 0.00477; in test [3] (setting [12]), 1.17. The fluorescence slope in test [5] was -0.435 (inactive); in [7] it was 0.00541 (inactive). Besides, the NADPH fluorescence slope in test [6] is -0.000107 (inactive). The compound was classed as inactive in test [8].
For the compound `COc1ccc(/C(O)=C2/C(=O)C(=O)N(CCN3CCOCC3)C2c2cccnc2)cc1OC` (centres undefined), the cell count in test [1] was 364. Moreover, the inhibition was -4.2% (inactive) in [1], -126% (inactive) in test [2], 11.9% (inactive) in test [4] and -1.91% (inactive) in [9]. In addition, in test [2], the nuclei count came to 151%. For the same compound, the z-score in [3] (setting [10]) is -0.575; in test [3] (setting [11]), 1.61; in test [3] (setting [12]), -0.594. For the same compound, the fluorescence slope in test [5] is -0.486 (inactive); in test [7], 0.00405 (inactive). For the same compound, the NADPH fluorescence slope in test [6] was -4.1e-05 (inactive). In [8], the outcome was inactive.
On to `Cc1cc(=O)oc2cc(OCC(=O)NCc3cccnc3)ccc12`, for which the cell count in test [1] stood at 618. Moreover, the inhibition in test [1] is 9% (inactive); in test [2] it was -1.6% (inactive); in test [4], -3.95% (inactive); in test [9], -0.087% (inactive). Besides, the nuclei count in [2] amounted to 105%. The z-score in test [3] (setting [10]) is -0.419; in test [3] (setting [11]) it was -0.48; in [3] (setting [12]), 0.0246. Moreover, the fluorescence slope was -0.428 (inactive) in [5] and 0.00447 (inactive) in test [7]. Besides, the NADPH fluorescence slope in [6] is -5e-05 (inactive). Also, the compound was called inactive in [8].
With `O=c1[nH]c2sc3c(c2c(=O)n1Cc1ccccc1)CCC3`, the cell count in test [1] is 602. The inhibition is -2.5% (inactive) in test [1], -99.8% (inactive) in test [2], 9.07% (inactive) in [4] and -9.09% (inactive) in [9]. Moreover, in [2], the nuclei count was 146%. For the same compound, the z-score in test [3] (setting [10]) is 0.896; in test [3] (setting [11]) it was 0.335; in test [3] (setting [12]) it was -0.051. The values for the fluorescence slope in test [5] and in test [7] were -0.453 (inactive) and 0.00552 (inactive), respectively. The NADPH fluorescence slope in [6] is -0.000103 (inactive). The call in test [8] was inactive.
With `Cc1cc(N2C(=O)C(=O)/C(=C(/O)c3ccc(F)cc3)C2c2cccc(Br)c2)no1` (centres undefined), the cell count in [1] was 478. Moreover, the inhibition is 2.6% (inactive) in test [1], 2.7% (inactive) in [2], 1.04% (inactive) in test [4] and 15.6% (inactive) in test [9]. This compound also yielded a nuclei count in test [2] of 145%. For the same compound, the z-score in [3] (setting [10]) amounted to 0.015; in test [3] (setting [11]), 0.305; in [3] (setting [12]), 1.03. The fluorescence slope in [5] was -0.439 (inactive); in [7], 0.00551 (inactive). Moreover, the NADPH fluorescence slope in test [6] is -4.6e-05 (inactive). Moreover, the compound was called inactive in [8].
`COC(=O)C1CCN(c2nc3ccccc3nc2C(C#N)C(=O)NCCc2ccccc2)CC1` (centres undefined): the cell count in test [1] came to 600. Moreover, the inhibition was -8.8% (inactive) in test [1], -60.5% (inactive) in [2], 1.42% (inactive) in [4] and -8.92% (inactive) in test [9]. Further, in [2], the nuclei count was found to be 199%. Also, the z-score was 0.0104 in test [3] (setting [10]), -0.0979 in [3] (setting [11]) and -0.225 in test [3] (setting [12]). Moreover, the values for the fluorescence slope in [5] and in test [7] were -0.356 (inactive) and 0.00365 (inactive), respectively. Further, the NADPH fluorescence slope in [6] is -5.2e-05 (inactive). Besides, the call in test [8] was inactive.
In the case of `COc1cc2c(cc1OC)C1(CCCC1)C(N)=C2C#N`, the cell count in test [1] amounted to 374. The inhibition in [1] is 2.5% (inactive); in test [2] it was 36.9% (inactive); in test [4] it was 17.4% (inactive); in test [9], 2.1% (inactive). In test [2], this compound displayed a nuclei count of 104%. The z-score in test [3] (setting [10]) is -0.0432; in test [3] (setting [11]), -0.638; in [3] (setting [12]), 1.42. Also, the fluorescence slope in test [5] is -0.437 (inactive); in test [7] it was 0.00412 (inactive). Besides, the NADPH fluorescence slope in [6] is -0.000121 (inactive). Moreover, the call in test [8] was inactive.
In the case of `O=C(c1cc(N2CCCCC2)nc2ccccc12)N1CCOCC1`, in [1], the cell count was determined as 627. The inhibition in test [1] was 3.5% (inactive); in [2] it was -37.7% (inactive); in [4] it was -15% (inactive); in [9], 1.82% (inactive). Also, in test [2], the nuclei count was 159%. Moreover, the z-score is -1.1 in test [3] (setting [10]), 2.14 in test [3] (setting [11]) and 1.42 in test [3] (setting [12]). Besides, the fluorescence slope in [5] is -0.422 (inactive); in test [7], 0.0052 (inactive). For the same compound, the NADPH fluorescence slope in test [6] was -1.2e-05 (inactive). Also, the outcome in test [8] was inactive.
Consider `CCCCCCOc1ccc(C(=O)n2cnc(N)n2)cc1`, for which the cell count in [1] is 664. For the same compound, the inhibition is -4.5% (inactive) in test [1], -26.7% (inactive) in [2], -5.95% (inactive) in test [4] and 0.29% (inactive) in test [9]. Besides, the nuclei count in test [2] is 174%. Further, the z-score in [3] (setting [10]) is 0.344; in test [3] (setting [11]), 0.534; in test [3] (setting [12]), -0.706. In addition, the values for the fluorescence slope in test [5] and in [7] were -0.508 (inactive) and 0.00638 (inactive), respectively. Further, the NADPH fluorescence slope in test [6] is -7.5e-05 (inactive). In addition, the call in test [8] was inactive.
For `CCCc1nc2n[nH]c(N)c2c2c1COC(C)(C)C2`, in test [1], the cell count stood at 597. Besides, the inhibition was -4% (inactive) in test [1], -13.2% (inactive) in [2], -11.9% (inactive) in test [4] and 10.6% (inactive) in test [9]. Besides, in [2], the nuclei count amounted to 168%. Also, the results for the z-score in [3] (setting [10]), in test [3] (setting [11]) and in test [3] (setting [12]) were -0.7, -1.13 and 1.4, respectively. The fluorescence slope is -0.369 (inactive) in [5] and 0.00478 (inactive) in test [7]. In test [6], the NADPH fluorescence slope is -3.1e-05 (inactive). Further, the compound was called inactive in [8].
For `O=c1oc2c(CN3CCCCC3)c(O)ccc2c2c1CCCCC2`, the cell count in test [1] was 566. Further, the inhibition in test [1] was -6.1% (inactive); in test [2], 34% (inactive); in [4], 14.4% (inactive); in test [9], 3.57% (inactive). This compound gave a nuclei count in test [2] of 168%. Moreover, the z-score in test [3] (setting [10]) was 1.43; in test [3] (setting [11]) it was -1.18; in test [3] (setting [12]) it was -0.137. In addition, the fluorescence slope in test [5] is -0.00573 (inactive); in test [7], 0.00521 (inactive). Besides, the NADPH fluorescence slope in test [6] was 8.5e-07 (inactive). Besides, the outcome in [8] was inactive.
With `COc1ccc(-c2nn(C)c(=O)c3ccccc23)cc1NS(C)(=O)=O`, in test [1], the cell count was determined as 373. The inhibition was -6.1% (inactive) in test [1], -7.8% (inactive) in test [2], 11.9% (inactive) in [4] and -10.8% (inactive) in test [9]. This compound yielded a nuclei count in test [2] of 104%. Moreover, the z-score in [3] (setting [10]) is -0.517; in test [3] (setting [11]), 0.9; in [3] (setting [12]), -0.714. Besides, the fluorescence slope in test [5] was -0.509 (inactive); in [7], 0.00473 (inactive). For the same compound, the NADPH fluorescence slope in test [6] is 1.7e-05 (inactive). The compound was called inactive in test [8].
Take `c1ccc2c(N3CCCCC3)nc(N3CCCCC3)nc2c1`: the cell count in [1] stood at 497. In addition, the inhibition is -2.8% (inactive) in test [1], 20.7% (inactive) in test [2], 1.9e-07% (inactive) in test [4] and 4.68% (inactive) in test [9]. In addition, the nuclei count in test [2] was 159%. The z-score in test [3] (setting [10]) was -1.53; in [3] (setting [11]), 0.598; in [3] (setting [12]), 1.04. In addition, the fluorescence slope in test [5] was -0.388 (inactive); in test [7], 0.00468 (inactive). Besides, the NADPH fluorescence slope in test [6] was -3.5e-05 (inactive). Also, the compound was called inactive in [8].
